pEC50, pIC50: −log10 of the molar value.
Legend:
[1] = Antibacterial activity against Synechocystis sp. PCC 6803 at 10 uM; assay type: functional
[2] = Inhibition of Escherichia coli PDHc-E1 expressed in Escherichia coli TB1 using sodium pyruvate as substrate and ThDP after 3 mins by 2,6-DCPIP based microplate reader method
Method in brief: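 The enzyme (7.1 µM) was preincubated 3 min at 37 °C with varied inhibitor in 50 mM K3PO4 pH 7.2, 2.0 mM pyruvate and 0.8 mM 2,6-DCPIP. ThDP (0–200 µM) started the reaction, read as A600 decrease. IC50 came from a Hill fit of initial rates.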

[3] = Antibacterial activity against Synechocystis sp. PCC 6803; assay type: functional
Alternaria solani = assay: Antifungal activity against Alternaria solani at 100 ug/ml; assay type: functional
Botrytis cinerea = assay: Antifungal activity against Botrytis cinerea at 100 ug/ml; assay type: functional
[4] = test system: Colletotrichum orbiculare; assay: Antifungal activity against Colletotrichum orbiculare at 100 ug/ml; assay type: functional
Rhizoctonia solani = assay: Antifungal activity against Rhizoctonia solani at 100 ug/ml; assay type: functional
[5] = Inhibition of Escherichia coli PDHc-E1 F602A mutant expressed in Escherichia coli TB1 using sodium pyruvate as substrate and ThDP after 3 mins by 2,6-DCPIP based microplate reader method
Method in brief: (§1)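 Point mutants were made by PCR mutagenesis on a pMAL-c2x-PDHc-E1 template, DpnI-digested and passed through DH5α. […] Assays used 7.1 µM enzyme, 50 mM K3PO4 pH 7.2, 2.0 mM pyruvate and 0.8 mM DCPIP, with 3 min preincubation at 37 °C and ThDP (0–200 µM) start. A600 was read and IC50 taken by Hill fit.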

[6] = target: T1, Pyruvate dehydrogenase E1 component subunit alpha, somatic form, mitochondrial (Sus scrofa) (UniProt P29804); assay: Inhibition of pig heart PDHc-E1 using sodium pyruvate as substrate at 100 uM after 3 mins by 2,6-DCPIP based microplate reader method
T1 sequence (whole entry): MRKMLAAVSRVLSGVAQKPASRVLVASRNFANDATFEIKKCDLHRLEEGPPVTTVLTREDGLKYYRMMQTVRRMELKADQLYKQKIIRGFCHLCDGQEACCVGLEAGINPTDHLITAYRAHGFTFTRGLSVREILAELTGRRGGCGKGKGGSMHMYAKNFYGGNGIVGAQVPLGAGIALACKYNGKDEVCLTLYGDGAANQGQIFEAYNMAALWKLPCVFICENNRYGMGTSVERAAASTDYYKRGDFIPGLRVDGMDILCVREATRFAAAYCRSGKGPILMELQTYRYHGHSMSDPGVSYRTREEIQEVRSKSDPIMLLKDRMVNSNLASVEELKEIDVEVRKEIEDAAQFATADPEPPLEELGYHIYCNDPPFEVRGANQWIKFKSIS

Escherichia coli [7] = assay: Selectivity index, ratio of IC50 for Escherichia coli PDHc-E1 K392A mutant to IC50 for Escherichia coli WT PDHc-E1
[8] = Inhibition of Escherichia coli PDHc-E1 V192A mutant expressed in Escherichia coli TB1 using sodium pyruvate as substrate and ThDP after 3 mins by 2,6-DCPIP based microplate reader method; method in brief: as §1
[9] = Inhibition of Escherichia coli PDHc-E1 E571A mutant expressed in Escherichia coli TB1 using sodium pyruvate as substrate and ThDP after 3 mins by 2,6-DCPIP based microplate reader method; method in brief: as §1
Escherichia coli [10] = assay: Inhibition of Escherichia coli PDHc-E1 expressed in Escherichia coli TB1 at 100 uM using sodium pyruvate as substrate after 3 mins by 2,6-DCPIP based microplate reader method
[11] = Inhibition of Escherichia coli PDHc-E1 E522A mutant expressed in Escherichia coli TB1 using sodium pyruvate as substrate and ThDP after 3 mins by 2,6-DCPIP based microplate reader method; method in brief: as §1
[12] = Inhibition of Escherichia coli PDHc-E1 M194A mutant expressed in Escherichia coli TB1 using sodium pyruvate as substrate and ThDP after 3 mins by 2,6-DCPIP based microplate reader method; method in brief: as §1
[13] = Inhibition of Escherichia coli TB1 PDHc-E1 H106A mutant expressed in Escherichia coli TB1 using sodium pyruvate as substrate and ThDP after 3 mins by 2,6-DCPIP based microplate reader method; method in brief: as §1
[14] = Inhibition of Escherichia coli TB1 PDHc-E1 K392A mutant expressed in Escherichia coli TB1 using sodium pyruvate as substrate and ThDP after 3 mins by 2,6-DCPIP based microplate reader method; method in brief: as §1
Escherichia coli [15] = assay: Selectivity index, ratio of IC50 for Escherichia coli PDHc-E1 H106A mutant to IC50 for Escherichia coli WT PDHc-E1

Structure (SMILES)	pIC50 [2]	pEC50 [3]	pIC50 [5]	inhibition [6] [%]	Ratio IC50 (Escherichia coli [7])	pIC50 [8]	pIC50 [9]	inhibition (Escherichia coli [10]) [%]	pIC50 [11]	pIC50 [12]	pIC50 [13]	pIC50 [14]	Ratio IC50 (Escherichia coli [15])	inhibition at 10 µM [1] [%]	inhibition at 100 µg/mL (Alternaria solani) [%]	inhibition at 100 µg/mL (Botrytis cinerea) [%]	inhibition at 100 µg/mL [4] [%]	inhibition at 100 µg/mL (Rhizoctonia solani) [%]
CNc1nc(C(F)(F)F)c(-c2nnc(SCc3cn(Cc4cnc(C)nc4N)nn3)n2N)s1	4.80	5.01													21	8	28	11
Cc1ncc(Cn2cc(CSc3nnc(-c4cccc([N+](=O)[O-])c4)o3)nn2)c(N)n1	4.98	5.29												90	48	59	40	60
Cc1ncc(Cn2cc(CSc3nnc(-c4cc([N+](=O)[O-])cc([N+](=O)[O-])c4)o3)nn2)c(N)n1	5.06	5.63												90	30	41	33	30
CNc1nc(C(F)(F)F)c(-c2nnc(SCc3cn(Cc4cnc(C)nc4N)nn3)o2)s1	6.01	6.08	5.29	26.1	20	4.48	5.30	100	4.96	4.72	4.94	4.69	11	90	41	50	36	14
Cc1ncc(Cn2cc(CSc3nnc(-c4sc(N)nc4C)o3)nn2)c(N)n1	5.36	5.79		27.1				100						90	56	31	24	11
Cc1ncc(Cn2cc(CSc3nnc(-c4ccccc4[N+](=O)[O-])o3)nn2)c(N)n1	5.01	5.32												90	58	54	48	40
CNc1nc(C)c(-c2nnc(SCc3cn(Cc4cnc(C)nc4N)nn3)o2)s1	5.18	5.82		15.6				100						90	44	31	26	11
Cc1ncc(Cn2cc(CSc3nnc(-c4ccc(C(F)(F)F)cc4)o3)nn2)c(N)n1	4.80	5.27												90	35	45	45	0
CNc1nc(C)c(-c2nnc(SCc3cn(Cc4cnc(C)nc4N)nn3)n2N)s1	4.96	5.52												90	25	11	16	17
Cc1ncc(Cn2cc(CSc3nnc(-c4sc(N)nc4C(F)(F)F)n3N)nn2)c(N)n1	5.30	5.49												90	21	20	35	11
Cc1ncc(Cn2cc(CSc3nnc(-c4sc(N)nc4C)n3N)nn2)c(N)n1	5.15	5.64												90	29	16	26	16
Cc1ncc(Cn2cc(CSc3nnc(-c4sc(N)nc4C(F)(F)F)o3)nn2)c(N)n1	5.40	5.79		28.3				100						90	53	60	25	11
Cc1ncc(Cn2cc(CSc3nnc(-c4ccc([N+](=O)[O-])cc4Cl)o3)nn2)c(N)n1	4.89	5.20													35	54	38	46

Now from value to molecule, other results behind:

pIC50 [2]	pEC50 [3]	pIC50 [5]	inhibition [6] [%]	Ratio IC50 (Escherichia coli [7])	pIC50 [8]	pIC50 [9]	inhibition (Escherichia coli [10]) [%]	pIC50 [11]	pIC50 [12]	pIC50 [13]	pIC50 [14]	Ratio IC50 (Escherichia coli [15])	Structure (SMILES)	inhibition at 10 µM [1] [%]	inhibition at 100 µg/mL (Alternaria solani) [%]	inhibition at 100 µg/mL (Botrytis cinerea) [%]	inhibition at 100 µg/mL [4] [%]	inhibition at 100 µg/mL (Rhizoctonia solani) [%]
4.58	< 4.30												Cc1ncc(Cn2cc(COc3ccc(Cl)cc3)nn2)c(N)n1	< 30				
5.12	5.04												Cc1ncc(Cn2cc(CSc3nnc(-c4ccc([N+](=O)[O-])cc4)o3)nn2)c(N)n1		60	45	35	55
4.91	5.64												Cc1ncc(Cn2cc(CSc3nnc(-c4ccccc4Cl)o3)nn2)c(N)n1					
4.72	5.09												Cc1ncc(Cn2cc(CSc3nnc(-c4ccccc4F)o3)nn2)c(N)n1		40	28	32	0
5.15	5.28												Cc1ncc(Cn2cc(CSc3nnc(-c4ccc(Cl)cc4)o3)nn2)c(N)n1	90	60	45	52	46
5.06	< 4.30												Cc1ncc(Cn2cc(COc3ccc([N+](=O)[O-])cc3)nn2)c(N)n1	< 30				
4.44	< 4.30												Cc1ncc(Cn2cc(COc3ccccc3[N+](=O)[O-])nn2)c(N)n1	< 30				
4.73	< 4.30												Cc1ncc(Cn2cc(COc3ccc(Cl)cc3Cl)nn2)c(N)n1	< 30				
5.10	5.29												Cc1ncc(Cn2cc(CSc3nnc(-c4ccccc4)o3)nn2)c(N)n1	90	47	60	40	30
5.04	5.27												Cc1ncc(Cn2cc(CSc3nnc(-c4ccc(F)cc4)o3)nn2)c(N)n1	90	44	60	32	0
4.88	5.22												Cc1ncc(Cn2cc(CSc3nnc(-c4ccc(Cl)cc4Cl)o3)nn2)c(N)n1					
4.26	< 4.30												Cc1ncc(Cn2cc(COc3ccccc3)nn2)c(N)n1	< 30				
